Common to all, as to type: functional
Test [1] concerns Proteus vulgaris. As to the kind of experiment: Antibacterial activity against Proteus vulgaris after 24 hrs by microdilution susceptibility assay. Summed up:
(§1)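 Bacterial strains from NCIM. Broth microdilution: stocks at 800 μg/ml in DMSO, two-fold dilutions 400, 200, 100 ... 6.25 μg/ml, wells inoculated with bacterial suspension, 36 °C for 24 h. MIC = lowest concentration with no turbidity (no visible growth). Chloramphenicol as reference.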

Test [2] deals with Bacillus subtilis. As to the kind of experiment: Antibacterial activity against Bacillus subtilis after 24 hrs by microdilution susceptibility assay. Summed up: as §1
Test [3] concerns Proteus vulgaris. The test can be described thus: Antibacterial activity against Proteus vulgaris at 200 ug/disk after 24 hrs by disk diffusion method. Particulars: read-out: IZ. Summed up:
(§2)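 Agar disc diffusion on nutrient agar with NCIM bacteria. 6 mm sterile paper discs moistened with compound in DMSO (100 or 200 μg/disc) placed on pre-inoculated plates. Incubated at 37 °C; growth-inhibition zone diameter measured after 24 h. Chloramphenicol control.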

Test [4] in a line: Antioxidant activity assessed as inhibition of nitric oxide production at 100 uM. An outline of the steps:
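Sodium nitroprusside ([…]) in phosphate buffer pH 7.4 incubated with 100 μM compound (dioxane/methanol) at 25 °C for 120 min; solvent-only control. Aliquots mixed 1:1 with Griess reagent (1% sulfanilamide, 0.1% N-naphthylethylenediamine, 2% phosphoric acid). Absorbance at 546 nm, triplicate.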

Test [5] concerns Curvularia lunata. As to the kind of experiment: Antifungal activity against […] lunata at 200 ug/disk after 48 hrs by disk diffusion method. Particulars: read-out: IZ. An outline of the steps: (§3)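 Fungi from NCIM on nutrient agar plates, pre-inoculated. 6 mm paper discs carrying 100 or 200 μg compound in DMSO applied. Plates incubated at 37 °C and inhibition zone diameter measured at 48 h. Ketoconazole control.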

In test [6] the test system is Proteus vulgaris. As to the kind of experiment: Antibacterial activity against Proteus vulgaris at 100 ug/disk after 24 hrs by disk diffusion method. Conditions: read-out: IZ. Summed up:
as §2

Test [7] concerns Aspergillus niger. As to the kind of experiment: Antifungal activity against Aspergillus niger at 200 ug/disk after 48 hrs by disk diffusion method. Conditions: read-out: IZ. An outline of the steps: as §3
Test [8] concerns Fusarium solani. The test can be described thus: Antifungal activity against Fusarium solani after 48 hrs by microdilution susceptibility assay. An outline of the steps:
(§4)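 Fungal strains from NCIM. Microdilution: stocks at 800 μg/ml in DMSO, two-fold dilutions 400 down to 6.25 μg/ml, wells inoculated with fungal suspension, incubated 36 °C for 48 h. MIC read as lowest concentration without turbidity. Ketoconazole reference.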

The test system of test [9] is Staphylococcus aureus. The test can be described thus: Antibacterial activity against Staphylococcus aureus at 200 ug/disk after 24 hrs by disk diffusion method. Particulars: read-out: IZ. An outline of the steps: as §2
The subject of test [10] is Staphylococcus aureus. The test can be described thus: Antibacterial activity against Staphylococcus aureus at 100 ug/disk after 24 hrs by disk diffusion method. Conditions: read-out: IZ. Summed up: as §2
In test [11] the test system is Curvularia lunata. As to the kind of experiment: Antifungal activity against Curvularia lunata after 48 hrs by microdilution susceptibility assay. An outline of the steps:
as §4

The subject of test [12] is Aspergillus niger. The test can be described thus: Antifungal activity against Aspergillus niger after 48 hrs by microdilution susceptibility assay. Summed up:
as §4

Test [13] concerns Klebsiella pneumoniae. As to the kind of experiment: Antibacterial activity against Klebsiella pneumoniae at 200 ug/disk after 24 hrs by disk diffusion method. Particulars: read-out: IZ. An outline of the steps:
as §2

The subject of test [14] is Klebsiella pneumoniae. The test can be described thus: Antibacterial activity against Klebsiella pneumoniae at 100 ug/disk after 24 hrs by disk diffusion method. Conditions: read-out: IZ. An outline of the steps: as §2
Test [15] relates to Fusarium solani. The test can be described thus: Antifungal activity against Fusarium solani at 200 ug/disk after 48 hrs by disk diffusion method. Particulars: read-out: IZ. An outline of the steps: as §3
Test [16] concerns Klebsiella pneumoniae. The test can be described thus: Antibacterial activity against Klebsiella pneumoniae after 24 hrs by microdilution susceptibility assay. Summed up:
as §1

The test system of test [17] is Curvularia lunata. The test can be described thus: Antifungal activity against Curvularia lunata at 100 ug/disk after 48 hrs by disk diffusion method. Conditions: read-out: IZ. An outline of the steps:
as §3

The nature of test [18]: Antioxidant activity assessed as increase in reducing power at 100 uM. Summed up:
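Oyaizu method. Compound at 100 μM in methanol mixed with 0.2 M phosphate buffer pH 6.6 and 1% potassium ferricyanide, 50 °C for 20 min. 10% TCA added, then centrifuged 3000 rpm for 10 min. Upper layer mixed with water and 0.1% FeCl3; absorbance read at 700 nm.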

In test [19] the test system is Radical scavenging activity. The test can be described thus: Antioxidant activity assessed as DPPH radical scavenging activity at 100 uM. Summed up:
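Compound (100 μM) added to 100 μM DPPH in dioxane/ethanol. Kept at ambient temperature 20 min, then absorbance read at 517 nm. Percent DPPH scavenging taken from difference between test and control.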

Test [20] concerns Aspergillus niger. As to the kind of experiment: Antifungal activity against Aspergillus niger at 100 ug/disk after 48 hrs by disk diffusion method. Conditions: read-out: IZ. Summed up: as §3
The subject of test [21] is Staphylococcus aureus. As to the kind of experiment: Antibacterial activity against Staphylococcus aureus after 24 hrs by microdilution susceptibility assay. Summed up:
as §1

Test [22] has as its system Fusarium solani. As to the kind of experiment: Antifungal activity against Fusarium solani at 100 ug/disk after 48 hrs by disk diffusion method. Conditions: read-out: IZ. An outline of the steps: as §3
In test [23] the test system is Bacillus subtilis. The test can be described thus: Antibacterial activity against Bacillus subtilis at 200 ug/disk after 24 hrs by disk diffusion method. Particulars: read-out: IZ. An outline of the steps:
as §2

Test [24] relates to Bacillus subtilis. The test can be described thus: Antibacterial activity against Bacillus subtilis at 100 ug/disk after 24 hrs by disk diffusion method. Conditions: read-out: IZ. Summed up: as §2

Among the data in ChEMBL document CHEMBL1177891, “Synthesis and bioassay of pyrrolyl oxazolines and thiazolines” (2010) are MIC, zone of inhibition and inhibition values, retold here.

Values after ≈ are worked out from the molar mass of the structure shown.

As for `O=S(=O)(CC1=NCCS1)c1c[nH]cc1S(=O)(=O)c1ccc(Cl)cc1`, the MIC in test [1] was 50 µg/mL (≈ 123 µM); in test [2] it was 12.5 µg/mL (≈ 30.9 µM); in test [8], 50 µg/mL (≈ 123 µM); in test [11], 12.5 µg/mL (≈ 30.9 µM); in test [12], 25 µg/mL (≈ 61.7 µM); in [16], 50 µg/mL (≈ 123 µM). In [21], this compound displayed an MIC of 25 µg/mL (≈ 61.7 µM). Besides, the zone of inhibition at 200 µg/disc in [3] was 30 mm; in [5], 41 mm; in test [7], 38 mm; in [9], 34 mm; in test [13], 29 mm; in test [15], 38 mm. In addition, in test [23], the zone of inhibition at 200 µg/disc came out at 35 mm. In addition, the inhibition in [4] was found to be 41.4%; in [18], 40.4%; in [19], 40.5%. The zone of inhibition at 100 µg/disc in test [6] came to 29 mm; in test [10], 32 mm; in test [14] it was 27 mm; in test [17], 36 mm; in test [20], 34 mm; in test [22], 35 mm. The zone of inhibition at 100 µg/disc in [24] is 33 mm.

As for `CC(=O)N1CCN(c2ccc(OCC3COC(Cn4ccnc4)(c4ccc(Cl)cc4Cl)O3)cc2)CC1` (stereo not drawn) [KETOCONAZOLE], the figures for the zone of inhibition at 200 µg/disc in test [5], in test [7] and in test [15] were 44 mm, 39 mm and 42 mm, respectively. Besides, the MIC was found to be 12.5 µg/mL (≈ 23.5 µM) in test [8], 6.25 µg/mL (≈ 11.8 µM) in [11] and 6.25 µg/mL (≈ 11.8 µM) in test [12]. For the same compound, the zone of inhibition at 100 µg/disc was 41 mm in test [17], 36 mm in [20] and 38 mm in test [22].

As to `O=C(N[C@H](CO)[C@H](O)c1ccc([N+](=O)[O-])cc1)C(Cl)Cl` [CHLORAMPHENICOL], the MIC turned out to be 12.5 µg/mL (≈ 38.7 µM) in [1], 6.25 µg/mL (≈ 19.3 µM) in test [2], 6.25 µg/mL (≈ 19.3 µM) in test [16] and 6.25 µg/mL (≈ 19.3 µM) in [21]. For the same compound, the zone of inhibition at 200 µg/disc in test [3] was 45 mm; in [9] it was 41 mm; in [13] it was 42 mm; in [23], 44 mm. The zone of inhibition at 100 µg/disc was determined as 42 mm in [6], 35 mm in test [10], 37 mm in test [14] and 38 mm in [24].

In the case of `O=S(=O)(CC1=NCCO1)c1c[nH]cc1S(=O)(=O)c1ccccc1`, the zone of inhibition at 200 µg/disc in test [3] turned out to be 15 mm; in test [5], 23 mm; in [7], 22 mm; in test [9] it was 19 mm; in test [13] it was 17 mm; in test [15], 22 mm. In [23], the zone of inhibition at 200 µg/disc was found to be 18 mm. The inhibition in test [4] was found to be 87.7%; in test [18], 86.8%; in [19], 88.3%. Also, the zone of inhibition at 100 µg/disc in [6] was found to be 13 mm; in [10] it was 15 mm; in test [14] it was 14 mm; in test [17], 19 mm; in test [20], 20 mm; in test [22] it was 18 mm. Also, the zone of inhibition at 100 µg/disc in test [24] amounted to 16 mm.

For the compound `O=S(=O)(/C=C/S(=O)(=O)c1ccc(Cl)cc1)CC1=NCCO1`, the zone of inhibition at 200 µg/disc in test [3] worked out at 10 mm; in test [5], 20 mm; in [7] it was 20 mm; in test [9] it was 15 mm; in test [13] it was 12 mm; in test [15], 19 mm. Moreover, the zone of inhibition at 200 µg/disc in [23] was found to be 14 mm. The values for the inhibition in test [4], in [18] and in test [19] were 85.5%, 82.7% and 86.6%, respectively. In addition, the zone of inhibition at 100 µg/disc is 9 mm in test [6]; 13 mm in test [10]; 10 mm in test [14]; 18 mm in [17]; 17 mm in [20]; 16 mm in test [22]. Also, the zone of inhibition at 100 µg/disc in test [24] amounted to 12 mm.

For the compound `O=S(=O)(CC1=NCCS1)c1c[nH]cc1S(=O)(=O)c1ccccc1`, the MIC in test [1] came to 100 µg/mL (≈ 270 µM); in test [2], 50 µg/mL (≈ 135 µM); in [8], 100 µg/mL (≈ 270 µM); in test [11], 100 µg/mL (≈ 270 µM); in test [12], 100 µg/mL (≈ 270 µM); in [16], 100 µg/mL (≈ 270 µM). The MIC in test [21] was 100 µg/mL (≈ 270 µM). The zone of inhibition at 200 µg/disc in [3] was 28 mm; in test [5], 35 mm; in test [7], 33 mm; in test [9] it was 30 mm; in [13] it was 25 mm; in [15], 37 mm. In addition, the zone of inhibition at 200 µg/disc in [23] amounted to 32 mm. Further, the inhibition was found to be 34.6% in [4], 32.4% in test [18] and 33.8% in test [19]. Further, the zone of inhibition at 100 µg/disc came to 24 mm in test [6]; 29 mm in test [10]; 23 mm in test [14]; 32 mm in test [17]; 30 mm in [20]; 34 mm in [22]. Besides, in test [24], the zone of inhibition at 100 µg/disc turned out to be 30 mm.
